Reference: ChEMBL document CHEMBL4765395, “Design, diversity-oriented synthesis and biological evaluation of novel heterocycle derivatives as non-nucleoside HBV capsid protein inhibitors” (Eur J Med Chem, 2020)
Activity calls are given as the source filed them. No cut-off for these calls is given here.

How the values were obtained:
Hepatitis B virus [1] = assay: Antiviral activity against HBV infected in human HepG2.2.15 cells assessed as reduction in intracellular viral DNA level at 50 uM incubated for 4 days prior to compound washout followed by compound addition and measured after 4 days by fluorogenic probe based RT-qPCR analysis relative to control; assay type: functional; conditions: for inhibition: time 8.0 day; for inhibition at 50 µM: HepG2.2.15, 192 h, time 8 day
HepG2 2.2.15 [2] = assay: Cytotoxicity against human HepG2.2.15 cells assessed as reduction in cell viability at 50 uM incubated for 4 days prior to compound washout followed by compound addition and measured after 4 days by CCK8 assay relative to control; assay type: cell-based; conditions: hepg2 2.2.15, 192 h, time 8 day
Hepatitis B virus [3] = assay: Binding affinity to recombinant HBV capsid protein assessed as response value at 9.9 uM by surface plasmon resonance analysis (reference value: 11.31)
Outline: (§1)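 Recombinant HBV capsid protein purified and amine-coupled to a CM5 sensor chip. Six doses of test compound run with running buffer containing 5% DMSO, plus eight solvent-calibration solutions and 50% DMSO solution. Samples centrifuged 15 min before loading. PBS and NaAc-HAc buffers used. Binding read as SPR response.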

Hepatitis B virus [4] = assay: Binding affinity to recombinant HBV capsid protein assessed as response value at 22.2 uM by surface plasmon resonance analysis (reference value: 11.31); outline: as §1
Hepatitis B virus [5] = assay: Antiviral activity against HBV infected in human HepG2.2.15 cells assessed as […] incubated for 4 days prior to compound washout followed by compound addition and measured after 4 days by fluorogenic probe based RT-qPCR analysis; assay type: functional, organism-based
Hepatitis B virus [6] = assay: Antiviral activity against HBV infected in human HepG2.2.15 cells assessed as […] at 100 uM incubated for 4 days prior to compound washout followed by compound addition and measured after 4 days by fluorogenic probe based RT-qPCR analysis relative to control; assay type: functional; conditions: for inhibition at 100 µM: HepG2.2.15, 192 h, time 8 day
Hepatitis B virus [7] = assay: (§2) Binding affinity to recombinant HBV capsid protein by surface plasmon resonance analysis; outline: as §1
[8] = as §2; parameters: species or system Hepatitis B virus; outline: as §1
[9] = Selectivity index, ratio of CC50 for human HepG2.2.15 cells to IC50 for antiviral activity against HBV infected in human HepG2.2.15 cells assessed as reduction in intracellular viral DNA level; assay type: toxicity, cell-based; conditions: read-out: Ratio CC50/IC50
HepG2 2.2.15 [10] = assay: Cytotoxicity against human HepG2.2.15 cells assessed as reduction in cell viability at 100 uM incubated for 4 days prior to compound washout followed by compound addition and measured after 4 days by CCK8 assay relative to control; assay type: cell-based; conditions: hepg2 2.2.15, 192 h, time 8 day
Outline: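 Three wells of 4000 HepG2.2.15 cells per well received a single 100 µM concentration for 8 days, with medium replaced on day 4. CCK-8 (10%) was added 0.5 h before the end, and OD was read at 450 and 630 nm. Percent cell death was calculated against untreated cells.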

[11] = Selectivity index, ratio of CC50 for human HepG2.2.15 cells to IC50 for antiviral activity against HBV infected in human HepG2.2.15 cells assessed as reduction in HBsAg secretion; assay type: toxicity, cell-based; conditions: read-out: Ratio CC50/IC50
Hepatitis B virus [12] = assay: Antiviral activity against HBV infected in human HepG2.2.15 cells assessed as reduction in HBeAg secretion incubated for 4 days prior to compound washout followed by compound addition and measured after 4 days by ELISA; assay type: functional, organism-based
Outline: (§3)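 Five doses (100, 20, 4, 0.8, 0.16 µM) were added in triplicate to HepG2.2.15 cultures for 8 days, with fresh medium on day 4 and untreated controls. Day-8 supernatants were assayed for HBsAg and HBeAg by ELISA kit with absorbance read-out. IC50 is the concentration giving 50% inhibition of antigen secretion.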

Hepatitis B virus [13] = assay: Binding affinity to recombinant HBV capsid protein assessed as response value at 6.6 uM by surface plasmon resonance analysis (reference value: 11.31); outline: as §1
Hepatitis B virus [14] = assay: Antiviral activity against HBV infected in human HepG2.2.15 cells assessed as reduction in HBsAg secretion incubated for 4 days prior to compound washout followed by compound addition and measured after 4 days by ELISA; assay type: functional, organism-based; outline: as §3
Hepatitis B virus [15] = assay: Binding affinity to recombinant HBV capsid protein assessed as response value at 14.8 uM by surface plasmon resonance analysis (reference value: 11.31); outline: as §1
[16] = Selectivity index, ratio of CC50 for human HepG2.2.15 cells to IC50 for antiviral activity against HBV infected in human HepG2.2.15 cells assessed as reduction in HBeAg secretion; assay type: toxicity, cell-based; conditions: read-out: Ratio CC50/IC50
[17] = Cytotoxicity against human HepG2.2.15 cells assessed as reduction in cell viability incubated for 4 days prior to compound washout followed by compound addition and measured after 4 days by CCK8 assay; assay type: cell-based, HepG2 2.2.15; conditions: time 8 day
Outline: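 Cytotoxicity in HepG2.2.15 cells was measured with five doses (100, 20, 4, 0.8, 0.16 µM) over 8 days, with medium changed on day 4. CCK-8 (10%) was added 0.5 h before the end, OD was read at 450/630 nm, and CC50 is the concentration killing 50% of cells against untreated controls.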

HepG2 2.2.15 [18] = assay: Cytotoxicity against human HepG2.2.15 cells assessed as reduction in cell viability at 20 uM incubated for 4 days prior to compound washout followed by compound addition and measured after 4 days by CCK8 assay relative to control; assay type: cell-based; conditions: hepg2 2.2.15, 192 h, time 8 day
Hepatitis B virus [19] = assay: Antiviral activity against HBV infected in human HepG2.2.15 cells assessed as reduction in intracellular viral DNA level at 20 uM incubated for 4 days prior to compound washout followed by compound addition and measured after 4 days by fluorogenic probe based RT-qPCR analysis relative to control; assay type: functional; conditions: for inhibition: time 8.0 day; for inhibition at 20 µM: HepG2.2.15, 192 h, time 8 day
Hepatitis B virus [20] = assay: Binding affinity to recombinant HBV capsid protein assessed as response value at 100 uM by surface plasmon resonance analysis (reference value: 14.56); outline: as §1
Hepatitis B virus [21] = assay: Binding affinity to recombinant HBV capsid protein assessed as response value at 25 uM by surface plasmon resonance analysis (reference value: 14.56); outline: as §1
Hepatitis B virus [22] = assay: Binding affinity to recombinant HBV capsid protein assessed as response value at 50 uM by surface plasmon resonance analysis (reference value: 14.56); outline: as §1
Hepatitis B virus [23] = assay: Antiviral activity against HBV infected in human HepG2.2.15 cells assessed as reduction in intracellular viral DNA level incubated for 8 days by fluorogenic probe based RT-qPCR analysis; conditions: HepG2.2.15, 192 h
Hepatitis B virus [24] = assay: Binding affinity to recombinant HBV capsid protein assessed as response value at 12.5 uM by surface plasmon resonance analysis (reference value: 14.56); outline: as §1
[25] = Cytotoxicity against human HepG2.2.15 cells assessed as reduction in cell viability incubated for 4 days prior to compound washout followed by compound addition and measured after 4 days by […]; assay type: cell-based, HepG2 2.2.15; conditions: time 8 day
Hepatitis B virus [26] = assay: Binding affinity to recombinant HBV capsid protein assessed as response value at 6.25 uM by surface plasmon resonance analysis (reference value: 14.56); outline: as §1

| SMILES | Activity (HepG2 2.2.15 [2]) | IC50 (Hepatitis B virus [5]) [µM] | inhibition at 100 µM (Hepatitis B virus [6]) [%] | selectivity ratio [9] | Activity (HepG2 2.2.15 [10]) | selectivity ratio [11] | IC50 (Hepatitis B virus [12]) [µM] | IC50 (Hepatitis B virus [14]) [µM] | selectivity ratio [16] | CC50 at 192 h [17] [µM] | Activity (HepG2 2.2.15 [18]) | other results |
| --- | --- | --- | --- | --- | --- | --- | --- | --- | --- | --- | --- | --- |
| O=C(NCc1ccc(F)cc1)c1ccc(-c2ccccc2)nc1-c1ccccc1 | 4.4% | – | – | – | – | – | – | – | – | – | – | inhibition (Hepatitis B virus [1]): inactive |
| CC(C)Cc1sc(-c2nccs2)nc1C(=O)Nc1ccc(F)cc1 | – | 2.2 | 89.8 | 36.7 | Non-Toxic | < 0.8 | > 100 | > 100 | < 0.8 | 80.8 | – | Activity (Hepatitis B virus [3]): 18.8 RU; Activity (Hepatitis B virus [4]): 26.4 RU; Activity (Hepatitis B virus [7]): Dose-dependent effect; Kd [8]: 60 µM; Activity (Hepatitis B virus [13]): 15.4 RU; Activity (Hepatitis B virus [15]): 20.6 RU |
| CC(C)Cc1nc(-c2cccc(F)c2)ncc1C(=O)NCc1ccc(F)cc1 | Non-Toxic | – | – | – | – | – | – | – | – | – | – | inhibition at 50 µM (Hepatitis B virus [1]): 35.6% |
| CCOC(=O)c1cn(-c2nccs2)nc1NCc1ccccc1 | – | – | – | – | 30.4% | – | – | – | – | – | – | inhibition (Hepatitis B virus [6]; time 8.0 day): inactive |
| CC(C)Cc1nc(-c2ccsc2)sc1C(=O)NCc1ccc(F)cc1 | – | – | – | – | – | – | – | – | – | – | 6.7% | inhibition (Hepatitis B virus [19]): inactive |
| Nc1ccn([C@@H]2CS[C@H](CO)O2)c(=O)n1 [LAMIVUDINE] | – | 0.6 | 87.9 | > 167 | 12.7% | – | > 100 | > 100 | – | > 100 | – | – |
| CC(C)Cc1nc(-c2ccccc2)ncc1C(=O)NCc1ccccc1 | Non-Toxic | – | – | – | – | – | – | – | – | – | – | inhibition (Hepatitis B virus [1]): inactive |
| CC(C)Cc1sc(-c2nccs2)nc1C(=O)NCc1ccc(F)cc1F | – | 2.7 | 83.8 | 16.8 | 24.9% | 2.2 | 30.1 | 21 | 1.5 | 45.4 | – | – |
| CC(C)Cc1sc(-c2nccs2)nc1C(=O)NCc1ccc(F)cc1 | – | 2.3 | 97.3 | 25.7 | 98.8% | 1.9 | 31.7 | 31.7 | 1.9 | 59.2 | – | Activity (Hepatitis B virus [20]): 63.5 RU; Activity (Hepatitis B virus [7]): Dose-dependent effect; Kd [8]: 50.6 µM; Activity (Hepatitis B virus [21]): 38.4 RU; Activity (Hepatitis B virus [22]): 41.4 RU; IC50 (Hepatitis B virus [23]): 1.33 µM; Activity (Hepatitis B virus [24]): 23.9 RU; CC50 at 192 h [25]: 50.4 µM; Activity (Hepatitis B virus [26]): 17.7 RU |
| Cc1ccc(-c2nc(CC(C)C)c(C(=O)NCc3ccc(F)cc3)s2)s1 | – | – | – | – | – | – | – | – | – | – | Non-Toxic | inhibition (Hepatitis B virus [19]): inactive |
| CC(C)Cc1nc(-c2cccc(F)c2)ncc1C(=O)O | Non-Toxic | 9.9 | – | > 10.1 | – | – | 9.7 | > 100 | > 10.3 | > 100 | – | inhibition at 50 µM (Hepatitis B virus [1]): 54.2% |
| CC(C)Cc1nc(-c2ccncc2)sc1C(=O)NCc1ccc(F)cc1 | – | 40.5 | – | > 2.5 | – | > 26.3 | 62.3 | 3.8 | > 1.6 | > 100 | 35.8% | inhibition at 20 µM (Hepatitis B virus [19]): 57.8% |
| CC(C)Cc1nc(NC(=O)c2ccc(F)cc2)sc1C(=O)NCc1ccc(F)cc1 | – | – | – | – | – | – | – | – | – | – | 20.7% | inhibition at 20 µM (Hepatitis B virus [19]): 29.2% |
